Assay results of several laboratories.
Protocols differ between the studies behind these lines.
Target: Proto-oncogene tyrosine-protein kinase ROS (ROS1, Homo sapiens, UniProt P08922)

SMILES | effect on | action | method | tested at | endpoint | result
C=CC(=O)Nc1cc(Nc2nccc(Nc3cc(Cl)c(F)cc3C(C)(C)O)n2)c(OC)cc1N1CC[C@@H](N(C)C)C1 | enzyme activity | inhibitor |  | 1 µM | inhibition | 51%
CO[C@@H](C)c1c(Nc2ccc([C@@H](N(C)C(=O)C3CCS(=O)(=O)CC3)C(F)(F)F)cc2)cnc2cc(Cl)nn12 | cell-free assay |  | competition with immobilised ligand | 1 µM | remaining binding | 82%
Cc1cnc(NC2CCOCC2)nc1-n1cnc(C(=O)NC(CN)c2cc(F)cc(Cl)c2)c1 (stereo not drawn) | enzyme activity | inhibitor | radiometric | 1 µM | remaining activity | 103%
N#Cc1ccc(Nc2ccc3[nH]c(=O)[nH]c3c2)c(Cl)c1 | cell-free assay |  | competition with immobilised ligand | 1 µM | remaining binding | 100%
F[C@@H]1CCN(c2nccc(-c3cnn4ncccc34)n2)C1 | binding |  |  | 1 µM | remaining binding | 88%
COc1cc(Cl)c(C(=O)N[C@@H](CN[C@H]2CC[C@@H](N)CC2)Cc2ccc(C#N)cc2)cc1-c1ccc(CN[C@H](C)c2ccc(C)cc2)o1 | enzyme activity | inhibitor |  | 1 µM | remaining activity | 137%
CCN(CC)c1ccc(C2=NNC(=O)CC2C)cc1[N+](=O)[O-] (stereo not drawn) | enzyme activity | inhibitor |  | 10 µM | remaining activity | 106%
CC(=O)N1CCC(c2ccc(C(=O)NC(=N)N)cc2C(F)(F)F)CC1 | cell-free assay |  | competition with immobilised ligand | 1 µM | remaining binding | 100%
COc1cc2c(N3CCN(C(=O)Nc4ccc(OC(C)C)cc4)CC3)ncnc2cc1OCCCN1CCCCC1 | cell-free assay |  |  | 0.5 µM | remaining signal | 90.1%
CNCc1ccc(-c2cc(-c3nc(-c4ccc(S(=O)(=O)C(C)C)cc4)cnc3N)on2)cc1 | enzyme activity | inhibitor |  | 0.4 µM | inhibition | 0%
O=C(Nc1cnn(-c2csc(C(=O)NC3COC3)c2)c1)Nc1c(F)cccc1Cl | enzyme activity | inhibitor |  | 5 µM | remaining activity | 85.5%
Nc1ncnc2occ(-c3ccc(NC(=O)Nc4cc(C(F)(F)F)ccc4F)cc3)c12 | cell-free assay |  |  | 20 µM | remaining signal | 4.9%
COc1ccc(COc2ccc(Cc3cnc(N)nc3N)cc2OC)cc1 | cell-free assay |  |  | 0.5 µM | remaining signal | 99.9%
COc1cc2ncnc(Nc3ccc(Oc4ccccc4)cc3C)c2cc1OC | enzyme activity | inhibitor |  | 1 µM | inhibition | 4%
O=C(N[C@H]1CCCCC/C=C\C2C[C@@]2(C(=O)O)NC(=O)[C@@H]2C[C@@H](Oc3ccncc3)CN2C1=O)OC1CCCC1 (stereo partly drawn) | cell-free assay |  | competition with immobilised ligand | 1 µM | remaining binding | 92%
CCN(CC)CCNC(=O)c1c(C)[nH]c(/C=C2\C(=O)Nc3ccc(F)cc32)c1C | enzyme activity | inhibitor |  | 0.3 µM | inhibition | 4%
CCCOc1ccc([C@@H]2[C@@H](C(=O)O)[C@H](c3ccc4c(c3)OCO4)CN2CC(=O)Nc2c(CC)cccc2CC)cc1 | cell-free assay |  | competition with immobilised ligand | 1 µM | remaining binding | 90%
O=C1NC(=O)c2cc(Nc3ccc(F)cc3)c(Nc3ccc(F)cc3)cc21 | cell-free assay |  |  | 0.5 µM | remaining signal | 92%
